Source: PubChem (several laboratories)
DNA FID counter: fluorescent intercalator displacement, NS3 helicase counter-screen | DNA fluorescent intercalator displacement, fluorescence | inhibition, % at 7.9 µM | actives 0.17% (n = 290,000) | AID 1845; in the data active = inhibition above about 37%;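 note: 0% = vehicle and 100% = reference compound; higher means more ethidium bromide displaced from hairpin DNA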
IMP-1 inh-1: blocks Pseudomonas aeruginosa IMP-1 metallo-beta-lactamase. AID 1556. purified IMP-1, nitrocefin hydrolysis, epi-absorbance fluorescence. actives 0.45% (n = 290,000). inhibition, % at 5.6 µM;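 active = inhibition above the mean plus 3 SD of all compounds in the same screening run, cut at about 4.5% in these data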;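 note: 0% = IMP-1 with DMSO and 100% = DMSO wells lacking enzyme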
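Assay system: purified recombinant IMP-1 beta-lactamase. Input: IMP-1 0.2 nM before substrate addition. Buffer or medium: Zinc- and detergent-supplemented HEPES buffer, pH 7.1. Schedule: 25 °C, 15 min preincubation, 25 min reaction. Signal: Epi-absorbance fluorescence, 480 nm excitation, 530 nm emission. Evaluation: percent inhibition from optical density relative to buffer-blank wells.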
PvdQ acylase: P. aeruginosa PvdQ acylase inhibition. purified PvdQ acylase, fluorescence plate reader. inhibition, % at 10 µM. actives 0.063% (n = 340,000). AID 488965; in the data active = inhibition above about 30%, passing the limit was not always enough;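 note: 0% = vehicle neutral wells and 100% = reference inhibitor wells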
VIM-2 inhibitor: inhibitors of Pseudomonas aeruginosa VIM-2 metallo-beta-lactamase; actives 0.89% (n = 290,000); purified VIM-2, nitrocefin hydrolysis, epi-absorbance fluorescence; inhibition, % at 5.6 µM;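 active = inhibition above the mean of all tested compounds plus 3 SD, cutoff set per screening run, cut at about 7.5% in these data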;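 note: red hydrolysis product quenches plate fluorescence so inhibitors raise well fluorescence; 0% = enzyme with DMSO and 100% = DMSO without enzyme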
RAD54 inh: inhibitors of human RAD54 branch migration. Q92698. RAD54 Holliday junction branch migration, FAM/BHQ fluorescence. inhibition, % at 10.4 µM. actives 0.14% (n = 360,000). AID 602329;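 active = mean normalized replicate activity at least 40 and at least half of replicates scoring 40 or more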;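 note: 0% = median of neutral control wells and 100% = median of positive control wells; inhibitors cause a drop in the FAM fluorescence signal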
IMP-1 inh-2: selectivity counter-screen for VIM-2 inhibitors: IMP-1 metallo-beta-lactamase inhibitors; shares compounds with VIM-2 inhibitor; purified IMP-1, nitrocefin hydrolysis, epi-absorbance fluorescence; inhibition, % at 5.6 µM; 1,300 tested, under 10 active; AID 1856; call rule not given here;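 note: 0% = enzyme with vehicle and 100% = vehicle without enzyme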
VIM-2 FRET inh: inhibits VIM-2 in FRET assay to exclude epi-absorbance artifacts; purified VIM-2, CCF2 FRET substrate hydrolysis; AID 1857; shares compounds with VIM-2 inhibitor; inhibition, % at 5.6 µM; actives 23% (n = 1,300);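 active = inhibition above the mean of all tested compounds plus 3 SD, cut at about 19% in these data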;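 note: 0% = VIM-2 plus DMSO and 100% = no enzyme wells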
TEM-1 inh: selectivity counter-screen for VIM-2 inhibitors: E. coli TEM-1 inhibitors. Purified TEM-1, nitrocefin hydrolysis, epi-absorbance fluorescence. AID 1866. shares compounds with VIM-2 inhibitor. actives 3% (n = 1,300). inhibition, % at 5.6 µM;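 active = inhibition above that campaign's mean inhibition plus 3 SD, cut at about 0.46% in these data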;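 note: 0% = TEM-1 with DMSO and 100% = TEM-1 with 100 µM potassium clavulanate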
Target sequence (P62593 whole entry, looked up): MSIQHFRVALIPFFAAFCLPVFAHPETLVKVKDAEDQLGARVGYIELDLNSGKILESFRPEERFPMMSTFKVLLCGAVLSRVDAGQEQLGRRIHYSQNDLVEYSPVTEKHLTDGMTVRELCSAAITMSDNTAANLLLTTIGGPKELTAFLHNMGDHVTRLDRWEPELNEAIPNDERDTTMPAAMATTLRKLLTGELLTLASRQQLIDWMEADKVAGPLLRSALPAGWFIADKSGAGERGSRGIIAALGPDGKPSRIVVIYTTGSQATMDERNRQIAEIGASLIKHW
VIM-2 inh conf: confirmation of P. aeruginosa VIM-2 metallo-beta-lactamase inhibitors; AID 2187; shares compounds with VIM-2 inhibitor; purified VIM-2, nitrocefin hydrolysis, epi-absorbance; actives 96% (n = 1,300); inhibition, % at 5.6 µM;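 active = inhibition of the VIM-2 beta-lactamase enzyme above about 11% from the earlier first-round screen, limit read from the data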;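 note: 0% = VIM-2 with DMSO and 100% = buffer wells without enzyme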
An asterisk follows results filed as active; . = no result given. The list is not random: actives were taken first. Their share in the collection is about 1%.

SMILES	DNA FID counter	IMP-1 inh-1	PvdQ acylase	VIM-2 inhibitor	RAD54 inh	IMP-1 inh-2	VIM-2 FRET inh	TEM-1 inh	VIM-2 inh conf
Cc1ccc(-c2nc(Nc3cccc(O)c3)c3ccccc3n2)cc1	12	-1	-15	1	14	.	.	.	.
Cn1cccc1C(C#N)c1ncc(C(F)(F)F)cc1Cl (stereo not given)	-9	0	-1	0	0	.	.	.	.
O=C(NCCCn1ccnc1)c1nn2c(C(F)(F)F)cc(-c3ccccc3)nc2c1Cl	3	-3	51*	27*	1	-3	-12	-4	53*
O=C(COc1ccc2c3c(c(=O)oc2c1)CCC3)NC1CCN(Cc2ccccc2)CC1	-4	-1	-13	28*	-8	-1	4	0.7*	39*
CC(=O)Nc1cc(-c2cccc(C(=O)NCCN(C)C)c2)cn2c(-c3cccc(C(F)(F)F)c3)cnc12	.	.	.	.	43	.	.	.	.
COc1cc(-c2cc(=O)c3ccc(O)cc3o2)cc(OC)c1OC	.	.	.	.	-1	.	.	.	.
Cn1nc(-c2ccc(OCC(=O)Nc3cccnc3)cc2)c2ccccc2c1=O	-20	-3	-6	20*	2	-4	2	-7	31*
c1cn(-c2ccc(-c3ccnc4ncnn34)cc2)cn1	-1	-1	-12	45*	8	-3	2	-4	63*
CO[C@H]1CN(C)C(=O)c2cc(NC(=O)c3ccc4c(c3)OCO4)ccc2OC[C@H](C)N(CC2CC2)C[C@@H]1C	.	.	.	.	-4	.	.	.	.
Cn1c(-c2ccccc2)c(C(=O)CCl)c2ccccc21	-7	-2	6	0	.	.	.	.	.
O=C(CC(C(=O)O)c1cccc(Cl)c1Cl)c1ccccc1 (stereo not given)	-23	1	4	15*	-7	-2	29*	-5	18*
O=C(CN1C(=O)/C(=C/c2ccc(F)cc2)SC1=S)NC1CCS(=O)(=O)C1 (stereo not given)	-16	11*	1	1	0	.	.	.	.
CCCN1[C@@H]2c3ccc(-c4ccccc4F)c(=O)n3C[C@@H]2[C@@H](CO)[C@@H]1C(=O)NC1CCC1	.	.	.	.	-12	.	.	.	.
Cc1noc(C)c1NC(=O)Nc1ccc2c(c1)C(=O)N([C@@H](C)CO)C[C@@H](C)[C@@H](CN(C)Cc1ccccc1)OCCCC[C@@H](C)O2	.	.	.	.	-4	.	.	.	.
OCCSc1nc(-c2cccnc2)nc2ccccc12	-13	-2	1	7.7*	-2	.	.	.	.
Oc1c(Br)cc(/C=N/n2c(-c3ccccc3)n[nH]c2=S)cc1Br	-9	-5	-17	27*	1	-2	50*	-7	39*
COc1ccc(-n2nc3c(N4CCC(C(=O)NCc5ccccc5C)CC4)nnc(C)c3c2C)cc1	18	11*	0	3	16	.	.	.	.
O=C(O)C(c1ccccc1)N1C(=O)/C(=C\c2ccc(O)c(O)c2)SC1=S (stereo not given)	-9	-4	-9	31*	.	-6	50*	-8	31*
CN(C)CCNc1ccc(-c2nn(C)c(=O)c3ccccc23)cc1[N+](=O)[O-]	13	-4	8	79*	.	-2	0	-5	83*
CCCNC(=O)N(C)C[C@H]1Oc2cc(-c3ccccc3F)ccc2S(=O)(=O)N([C@H](C)CO)C[C@@H]1C	.	.	.	.	7	.	.	.	.
COc1ccccc1S(=O)(=O)N[C@H]1C=C[C@@H](CC(=O)N2CCN(C)CC2)O[C@@H]1CO	.	.	.	.	-6	.	.	.	.
N#Cc1nc(-c2ccco2)oc1NCCCn1ccnc1	-4	-4	-7	26*	.	-3	-6	-6	44*
CCOCCc1nnc(NC(=O)CCS(=O)(=O)c2ccccc2)s1	-12	-1	-11	12*	-6	-2	17	-3	14*
COC(=O)c1cn(CC(=O)N2CCOCC2)nn1	.	.	.	.	-9	.	.	.	.
CCOC(=O)c1c(NC(=O)CSc2cccc[n+]2[O-])sc(C(=O)Nc2ccccc2)c1C	-24	-5	-11	-5	.	.	.	.	.
SMILES	DNA FID counter	IMP-1 inh-1	PvdQ acylase	VIM-2 inhibitor	RAD54 inh	IMP-1 inh-2	VIM-2 FRET inh	TEM-1 inh	VIM-2 inh conf
O=C(O)c1ncsc1-c1ccccc1	5	-3	-10	13*	.	-2	24*	-1	16*
CNCc1cc(Br)c(OCC(=O)Nc2ccccc2OC)c(OC)c1	19	-2	-10	13*	.	-4	1	-4	27*
Cc1cc(C)c2[nH]c(=O)c(CN(Cc3cccnc3)C(=S)NCCCN(C)C)cc2c1	17	-2	0	9.3*	.	.	.	.	.
Nc1c(C(=O)NCc2ccccc2)c2nc3ccccc3nc2n1-c1ccc2c(c1)OCO2	3	-2	-8	-2	4	.	.	.	.
COc1ccc(OC)c(Nc2nc(-c3ccncc3)nc3ccccc23)c1	-30	0	-11	7	-12	.	.	.	.
CCCn1c(C(C)C)n[nH]c1=S	-2	-3	5	26*	.	-4	54*	-7	35*
C[C@@H]1CN([C@@H](C)CO)S(=O)(=O)c2ccc(-c3cncnc3)cc2O[C@H]1CN(C)C(=O)Cc1ccccc1	.	.	.	.	1	.	.	.	.
COc1ccc(C(=O)CSc2nc(-c3ccccn3)nc(C)c2Cl)cc1	-16	-4	5	29*	-13	-5	-26	-6	61*
CCCNC(=O)N(C)C[C@H]1Oc2cc(C#Cc3ccccn3)ccc2S(=O)(=O)N([C@@H](C)CO)C[C@H]1C	.	.	.	.	-5	.	.	.	.
O=C1c2ccccc2C(=O)c2c(NCCCN(CCO)CCO)cccc21	89*	-4	-2	22*	.	-4	-3	-13	36*
COc1cc(CCNc2ccc3nnc(-c4ccccc4)n3n2)cc(OC)c1OC	-43	-2	3	19*	6	-2	0	-1	22*
O=C(O)c1cccc2[nH]c(C(F)(F)F)nc12	-1	-1	-2	-5	5	.	.	.	.
CCCNC(=O)C[C@H]1CC[C@@H]2[C@H](COc3ccc(NC(=O)NC(C)C)cc3C(=O)N2C)O1	.	.	.	.	-8	.	.	.	.
CCN(CC)CCCCNc1ncc2cc(-c3cc(OC)cc(OC)c3)c(NC(=O)NC(C)(C)C)nc2n1	20	-3	-8	17*	10	-4	5	-7	25*
O=C1CSC2(CCCCC2)N1CCO	-3	5.6*	-12	0	5	.	.	.	.
CCCCn1c(-c2nn(C)cc2Cl)n[nH]c1=S	-12	-2	-15	39*	3	-2	66*	-8	48*
